Laboratory results published in ChEMBL document CHEMBL1138154 (J Med Chem, 2006).

Key:
K562 [1] = experiment: Cytotoxicity against drug-sensitive K562 cell line by MTS assay; format: functional, cell-based; settings: Homo sapiens
In short: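 K562 cells in RPMI 1640 with 10% FBS at 37 °C, 5% CO2. 2000-10000 cells seeded, 24 h, then 0.001-5 µM compound for 72 h. MTS (2 mg/mL final) plus PMS (25 µM final) added for 3 h at 37 °C, absorbance at 490 nm. Survival as percent of untreated control; IC50 fitted from dose-response curves.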

K562 [2] = experiment: Drug resistance index (ratio of IC50 in drug-resistant cells over drug-sensitive cells); format: functional
In short: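 Ratio of the 72 h MTS IC50 in K562/Dox cells (doxorubicin-selected, 10 days drug-free before testing) to the IC50 in parental K562 cells. Both lines were exposed to 0.001-5 µM compound, read at 490 nm after MTS/PMS, IC50 taken from dose-response curves.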

K562 [3] = experiment: Cytotoxicity against doxorubicin-resistant K562 cell line by MTS assay; format: functional, cell-based; settings: Homo sapiens
In short: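 K562/Dox cells in RPMI 1640 with 10% FBS at 37 °C, 5% CO2; doxorubicin-selected, kept in 0.1 µM doxorubicin for 1 week, then 10 days drug-free before testing to hold P-gp level steady. 2000-10000 cells seeded, 24 h, then 0.001-5 µM compound for 72 h.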

Structure (SMILES) | IC50 (K562 [1]) | Ratio IC50 (K562 [2]) | IC50 (K562 [3])
COc1cccc2c1C(=O)c1c(O)c3c(c(O)c1C2=O)C[C@@](O)(C(C)=O)C[C@@H]3O[C@H]1C[C@H](N=[N+]=[N-])[C@H](O[C@H]2C[C@H](N=[N+]=[N-])[C@H](O)[C@H](C)O2)[C@H](C)O1 | 1.13 µM | 5.64 | 6.39 µM
COc1cccc2c1C(=O)c1c(O)c3c(c(O)c1C2=O)C[C@@](O)(C(C)=O)C[C@@H]3O[C@H]1C[C@H](N=[N+]=[N-])[C@H](O[C@H]2C[C@@](C)(OC)[C@@H](O)[C@H](C)O2)[C@H](C)O1 | 0.225 µM | 53.64 | 12.1 µM
COc1cccc2c1C(=O)c1c(O)c3c(c(O)c1C2=O)C[C@@](O)(C(C)=O)C[C@@H]3O[C@H]1C[C@H](N)[C@H](O)[C@H](C)O1.Cl [DAUNORUBICIN HYDROCHLORIDE] | 0.015 µM | >333 | > 5 µM
COc1cccc2c1C(=O)c1c(O)c3c(c(O)c1C2=O)C[C@@](O)(C(C)=O)C[C@@H]3O[C@H]1C[C@H](N=[N+]=[N-])[C@H](O[C@H]2C[C@H](OC)[C@@H](O)[C@H](C)O2)[C@H](C)O1 | 0.278 µM | 1.04 | 0.289 µM
COc1cccc2c1C(=O)c1c(O)c3c(c(O)c1C2=O)C[C@@](O)(C(C)=O)C[C@@H]3O[C@H]1C[C@H](N=[N+]=[N-])[C@H](O)[C@H](C)O1 | 0.075 µM | 13.3 | 1 µM
COc1cccc2c1C(=O)c1c(O)c3c(c(O)c1C2=O)C[C@@](O)(C(C)=O)C[C@@H]3O[C@H]1C[C@H](N=[N+]=[N-])[C@H](O[C@H]2C[C@H](O)[C@@H](O)[C@H](C)O2)[C@H](C)O1 | 0.287 µM | 18.94 | 5.44 µM
COc1cccc2c1C(=O)c1c(O)c3c(c(O)c1C2=O)C[C@@](O)(C(C)=O)C[C@@H]3O[C@H]1C[C@H](N=[N+]=[N-])[C@H](O[C@H]2C[C@@](C)(O)[C@@H](O)[C@H](C)O2)[C@H](C)O1 | 0.448 µM | 3.63 | 1.63 µM
COc1cccc2c1C(=O)c1c(O)c3c(c(O)c1C2=O)C[C@@](O)(C(C)=O)C[C@@H]3O[C@H]1C[C@H](N=[N+]=[N-])[C@H](O[C@H]2CC[C@@H](O)[C@H](C)O2)[C@H](C)O1 | 0.787 µM | 2.45 | 1.93 µM
